Active and inactive are the calls of the source. The calls are words filed in the database; no cut-off is given here.
Tests used:
A2780 [1] = assay: Cell cycle arrest in human A2780 cells assessed as increase in S phase at 10 uM after 24 hrs by FACS analysis; format: functional, cell-based
Method in brief: (§1)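 Living A2780 cells treated with 10 µM test agent for 24 h and 48 h, then examined for cell-cycle distribution by FACS. Phase populations (Sub-G1, G1/G0, S, G2/M) were quantified by model fitting and expressed as arithmetic means of the population distribution (%).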

A2780 [2] = assay: Induction of apoptosis in human A2780 cells assessed as secondary necrotic cells at 10 uM after 24 hrs by Annexin V/propidium iodide staining based flow cytometry relative to control; format: functional
Method in brief: (§2)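 Annexin V/propidium iodide staining of A2780 cells exposed to 10 µM compound for 24 h and 48 h, read by flow cytometry. Viable, apoptotic, necrotic and secondary-necrotic fractions were reported as relative changes versus untreated control (%).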

A2780 [3] = assay: Cell cycle arrest in human A2780 cells assessed as decrease in S phase at 10 uM after 48 hrs by FACS analysis; format: functional, cell-based; method in brief: as §1
A2780 [4] = assay: Induction of apoptosis in human A2780 cells assessed as apoptotic cells at 10 uM after 24 hrs by Annexin V/propidium iodide staining based flow cytometry relative to control; format: functional; method in brief: as §2
A2780 [5] = assay: Cell cycle arrest in human A2780 cells assessed as increase in subG1 phase at 10 uM after 48 hrs by FACS analysis; format: functional, cell-based; method in brief: as §1
A2780 [6] = assay: Induction of apoptosis in human A2780 cells assessed as viable cells at 10 uM after 48 hrs by Annexin V/propidium iodide staining based flow cytometry relative to control; format: functional; conditions: A2780, 48 h, read-out: Activity; method in brief: as §2
A549 = assay: Cytotoxicity against human A549 cells assessed as reduction in cell proliferation after 96 hrs by sulforhodamine B assay; format: functional, cell-based; conditions: A549, 96 h
A2780 [7] = assay: Induction of apoptosis in human A2780 cells assessed as viable cells at 10 uM after 24 hrs by Annexin V/propidium iodide staining based flow cytometry relative to control; format: functional; conditions: A2780, 24 h, read-out: Activity; method in brief: as §2
A2780 [8] = assay: Induction of apoptosis in human A2780 cells assessed as secondary necrotic cells at 10 uM after 48 hrs by Annexin V/propidium iodide staining based flow cytometry relative to control; format: functional; method in brief: as §2
518A2 = assay: Cytotoxicity against human 518A2 cells assessed as reduction in cell proliferation after 96 hrs by sulforhodamine B assay; format: functional, cell-based; conditions: 518A2, 96 h
A2780 [9] = assay: Cell cycle arrest in human A2780 cells assessed as decrease in G2/M phase at 10 uM after 24 hrs by FACS analysis; format: functional, cell-based; method in brief: as §1
FaDu = assay: Cytotoxicity against human FADU cells assessed as reduction in cell proliferation after 96 hrs by sulforhodamine B assay; format: functional, cell-based
A2780 [10] = assay: Cytotoxicity against human A2780 cells assessed as reduction in cell proliferation after 96 hrs by sulforhodamine B assay; format: functional, cell-based; conditions: A2780, 96 h
NIH3T3 = assay: Cytotoxicity against mouse NIH/3T3 cells assessed as reduction in cell proliferation after 96 hrs by sulforhodamine B assay; format: ADME, cell-based; conditions: NIH3T3, 96 h
A2780 [11] = assay: Cell cycle arrest in human A2780 cells assessed as decrease in G1/G0 phase at 10 uM after 48 hrs by FACS analysis; format: functional, cell-based; method in brief: as §1
HT-29 = assay: Cytotoxicity against human HT-29 cells assessed as reduction in cell proliferation after 96 hrs by sulforhodamine B assay; format: functional, cell-based; conditions: HT-29, 96 h
A2780 [12] = assay: Cell cycle arrest in human A2780 cells assessed as decrease in G1/G0 phase at 10 uM after 24 hrs by FACS analysis; format: functional, cell-based; method in brief: as §1
MCF7 = assay: Cytotoxicity against human MCF7 cells assessed as reduction in cell proliferation after 96 hrs by sulforhodamine B assay; format: functional, cell-based; conditions: MCF7, 96 h
A2780 [13] = assay: Induction of apoptosis in human A2780 cells assessed as apoptotic cells at 10 uM after 48 hrs by Annexin V/propidium iodide staining based flow cytometry relative to control; format: functional; method in brief: as §2
A2780 [14] = assay: Induction of apoptosis in human A2780 cells assessed as necrotic cells at 10 uM after 24 hrs by Annexin V/propidium iodide staining based flow cytometry relative to control; format: functional; method in brief: as §2
A2780 [15] = assay: Induction of apoptosis in human A2780 cells assessed as necrotic cells at 10 uM after 48 hrs by Annexin V/propidium iodide staining based flow cytometry relative to control; format: functional; method in brief: as §2
SW-1736 = assay: Cytotoxicity against human SW1736 cells assessed as reduction in cell proliferation after 96 hrs by sulforhodamine B assay; format: functional, cell-based; conditions: SW-1736, 96 h
[16] = Selectivity index, ratio of EC50 for mouse NIH/3T3 cells to EC50 for human A2780 cells; conditions: NIH/3T3 cells versus A2780 cells
[17] = Selectivity index, ratio of EC50 for mouse NIH/3T3 cells to EC50 for human HT-29 cells; conditions: NIH/3T3 cells versus HT-29 cells
[18] = Selectivity index, ratio of EC50 for mouse NIH/3T3 cells to EC50 for human MCF7 cells; conditions: NIH/3T3 cells versus MCF7 cells
[19] = Selectivity index, ratio of EC50 for mouse NIH/3T3 cells to EC50 for human A549 cells; conditions: NIH/3T3 cells versus A549 cells

SMILES	Activity (A2780 [1])	Activity (A2780 [2]) [%]	Activity (A2780 [3])	Activity (A2780 [4]) [%]	Activity (A2780 [5])	viability at 10 µM (A2780 [6]) [%]	EC50 (A549) [µM]	change in viable cells vs control (%) at 10 µM (A2780 [7]) [%]	Activity (A2780 [8]) [%]	EC50 (518A2) [µM]	Activity (A2780 [9])	EC50 (FaDu) [µM]	EC50 (A2780 [10]) [µM]	EC50 (NIH3T3) [µM]	Activity (A2780 [11])	EC50 (HT-29) [µM]	Activity (A2780 [12])	EC50 (MCF7) [µM]	Activity (A2780 [14]) [%]	EC50 (SW-1736) [µM]	other results
CC(=O)O[C@H]1C[C@]2(C)[C@H]3CC=C4[C@@H]5CC(C)(C)CC[C@]5(C(=O)NCc5ccccc5)CC[C@@]4(C)[C@]3(C)CC[C@H]2C(C)(C)[C@@H]1OC(C)=O	Active	9	Active	4	Active	-75	8.8	-12	29	2.3	Active	3.3	1.1	7.7	Active	5.2	Active	7.6	1	5.2	Activity (A2780 [13]): 45%; Activity (A2780 [15]): 0%
CC(=O)O[C@@H]1[C@H](OC(C)=O)C[C@]2(C)[C@H]3CC=C4[C@@H]5CC(C)(C)CC[C@]5(C(=O)NCc5ccccc5)CC[C@@]4(C)[C@]3(C)CC[C@H]2C1(C)C	Active	10	Active	5	Active	-65	15.6	-16	20	5.7	Active	5.5	1.9	11.4	Active	7.7	Active	7.8	1	20.7	Activity (A2780 [13]): 45%; Activity (A2780 [15]): -1%
CC(=O)O[C@@H]1[C@H](OC(C)=O)C[C@]2(C)[C@H]3CC=C4[C@@H]5CC(C)(C)CC[C@]5(C(=O)O)CC[C@@]4(C)[C@]3(C)CC[C@H]2C1(C)C							20.4			15.3		17.3	10.5	14.2		21.4		17.6		22	
COCO[C@@H]1C[C@]2(C)[C@H]3CC=C4[C@@H]5CC(C)(C)CC[C@]5(C(=O)NCc5ccccc5)CC[C@@]4(C)[C@]3(C)CC[C@H]2C(C)(C)[C@H]1O							12.8			3.2		3.3		16.5		5.2		5.5		5.4	selectivity ratio [16]: 5; selectivity ratio [17]: 5; selectivity ratio [18]: 5; selectivity ratio [19]: 5
CC(=O)O[C@H]1C[C@]2(C)[C@H]3CC=C4[C@@H]5CC(C)(C)CC[C@]5(NC(=O)Oc5ccccc5)CC[C@@]4(C)[C@]3(C)CC[C@H]2C(C)(C)[C@H]1OC(C)=O	Active	3	Active	2	Active		8.5	-4		4.4	Active		2.4	15.4	Active	8.5	Active	5.8	-1	7.3	
CC(=O)O[C@H]1C[C@]2(C)[C@H]3CC=C4[C@@H]5CC(C)(C)CC[C@]5(C(=O)O)CC[C@@]4(C)[C@]3(C)CC[C@H]2C(C)(C)[C@@H]1OC(C)=O							15.2			11.7		9.5	6.7	10		16.5		14.8		23.4	
CC(=O)O[C@H]1C[C@]2(C)[C@H]3CC=C4[C@@H]5CC(C)(C)CC[C@]5(C(=O)NCc5ccccc5)CC[C@@]4(C)[C@]3(C)CC[C@H]2C(C)(C)[C@H]1OC(C)=O	Active	6	Active	5	Active	-79	5.6	-11	23	0.9	Active	2	0.5	9.4	Active	3.7	Active	3.5	-1	3.4	Activity (A2780 [13]): 55%; Activity (A2780 [15]): 1%
CC(=O)O[C@@H]1C[C@]2(C)[C@H]3CC=C4[C@@H]5CC(C)(C)CC[C@]5(C(=O)NCc5ccccc5)CC[C@@]4(C)[C@]3(C)CC[C@H]2C(C)(C)[C@H]1OC(C)=O							2.5			1.5		3.1	0.5	33.8		4.7		7.7			selectivity ratio [16]: 70
CC1(C)CC[C@]2(C(=O)NCc3ccccc3)CC[C@]3(C)C(=CC[C@@H]4[C@@]5(C)C[C@@H]6O[C@@H]6C(C)(C)[C@@H]5CC[C@]43C)[C@@H]2C1							25.8			15.7		> 30	8.6	20.5		26.6		8.6		> 30	
